The EternaBench riboswitch data

Columns and labels:
[1] = tested on: MS2 coat protein; test: apparent Kd, MS2 coat protein; higher = weaker binding; RNA-MaP array; tryptophan 2.4 mM where present
Procedure, shortened: (§1)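 On Illumina sequencing-chip clusters, designs were transcribed by stalled E. coli RNA polymerase and titrated with SNAP-549-labelled MS2 coat protein (0.7 or 1.5 nM, doubling to 3 µM), without and then with constant ligand, in 100 mM Tris-HCl pH 7.5, 80 mM KCl, 4 mM MgCl2, BSA, DTT, yeast tRNA and Tween-20. Apparent Kd is the median of filtered per-cluster curve fits to green signal normalised to red-channel RNA signal and control-cluster median Fmax.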

[2] = tested on: MS2 coat protein; test: apparent Kd, MS2 coat protein; higher = weaker binding; RNA-MaP array; theophylline 2 mM where present; conditions: designed as: ON switch for theophylline
Procedure, shortened: as §1

[3] = designed as: ON switch for tryptophan, no ligand
[4] = ligand present: tryptophan, designed as: ON switch for tryptophan
[5] = designed as: OFF switch for tryptophan, no ligand
[6] = ligand present: tryptophan, designed as: OFF switch for tryptophan

AGAAUAUAGUCGGCCGCCACUCUACAAACAUGAGGAUCACCCAUGUUCACAUAGUGGAAACACAUGAGGACCGGGACAUAGGCAU
apparent Kd [1, 3]: 15.6 nM
apparent Kd [1, 4]: 14.2 nM

CCUAUGCAGUCGGCCGCCACUGAACAUGAGGAUCACCCAUGUAUAUAAAGAUCCUGAUAUAAUAACAGGACCGGGACUGUAUAGG
apparent Kd [1, 5]: 59.7 nM
apparent Kd [1, 6]: 157 nM

GGUUACUCUACGGCCGCCACUGAACAUGAGGAUCACCCAUGUAAUGUUCAGACGUCUUUAGACGACAGGACCGGGUAGUGUAACC
apparent Kd [1, 3]: 178 nM
apparent Kd [1, 4]: 151 nM

ACAUGAGGAUCACCCAUGUUUGAUGUUCCUCGAGGACCGGUACGGCCGCCACUCGAACGAGUGGCGCGCGAGUGCGCACUCGCGC
apparent Kd [1, 3]: 12.2 nM
apparent Kd [1, 4]: 12.5 nM

UUACAUGAGGAUCACCCAUGUUUACUAUGUCGAGGACCGGUACGGCCGCCACUCGUAUUUGAUGAUUUAGGUGCCACAAGUUAUU
apparent Kd [1, 5]: 21.2 nM
apparent Kd [1, 6]: 20.5 nM

CUAUAUGGAAACAUAUAGAAGCGAAAGCAACGAGGACCGGUACGGCCGCCACUCGAAGAGUGGUGGACAUGAGGAUCACCCAUGU
apparent Kd [1, 3]: 63.3 nM
apparent Kd [1, 4]: 52.8 nM

AUGGAGACCUCGGCCGCCACUCUCCAUGAGGAUCUCCCAUGUAACAUGAGGAUCACCCAUGUGCUGAGGACCGGGAGGUCCUGAA
apparent Kd [1, 3]: 10.6 nM
apparent Kd [1, 4]: 12 nM

AACAUGAGGAUCACCCAUGUCCUCAUGAUUCGAGGACCGGUACGGCCGCCACUCGGUCCUCGCGAGGAGGAGUCAAAGACUCCAA
apparent Kd [1, 3]: 178 nM
apparent Kd [1, 4]: 393 nM

GGUAUGUAUUCGGAAACGAAUGCAUACCAACGAGGACCGGUACGGCCGCCACUCGGCCGUGAUCAACAUGAGGAUCACCCAUGUA
apparent Kd [1, 5]: 15.8 nM
apparent Kd [1, 6]: 26.8 nM

UAACAUGAGGAUCACCCAUGUAUACUAAGUCGAGGACCGGUACGGCCGCCACUCGAACUUCAAGAAUAGGCGGUAAAUGUAAGUA
apparent Kd [1, 5]: 11.5 nM
apparent Kd [1, 6]: 13.3 nM

UGUCGGCGUAAGUUGGCAUGUCUUGCUGGUCGAGGACCGGUACGGCCGCCACUCGAUCCUUCGCACAUGAGGAUCACCCAUGUUG
apparent Kd [1, 3]: 18.3 nM
apparent Kd [1, 4]: 17.1 nM

AAUAAACAUGAGGAUCACCCAUGUUGUUGACGAGGACCGGUACGGCCGCCACUCGACAUGAGGAUCACCCAUGUUGUCACAUGAG
apparent Kd [1, 3]: 180 nM
apparent Kd [1, 4]: 151 nM

UCGGACAUGAGGAUCACCCAUGUAAAUCCUCGAGGACCGGUACGGCCGCCACUCGAACGAGUGGCACGCGAGUGCGCACUCGCGU
apparent Kd [1, 3]: 30.9 nM
apparent Kd [1, 4]: 27.7 nM

UGUAUUGGAAACAGUACUAGUGAUCCGGUCCGAGGACCGGUACGGCCGCCACUCGAUAUAAAUAAACAUGAGGAUCACCCAUGUA
apparent Kd [1, 5]: 14.9 nM
apparent Kd [1, 6]: 29.8 nM

UUAUGCAGGUCGGCCGCCACUACACACAUGAGGAUCACCCAUGUAGUUACUGGGUGAAGUGGCAGUAGGACCGGGACCUGCAUAU
apparent Kd [1, 3]: 371 nM
apparent Kd [1, 4]: 227 nM

CCUAUGCAGUCGGCCGCCACUGAUAAAGUUAUCUUUACCUCAGAAACAUGAGGAUCACCCAUGUACAGGACCGGGACUGUAUAGG
apparent Kd [1, 5]: 12.7 nM
apparent Kd [1, 6]: 19.8 nM

AUGCAUAGCACGGCCGCCACUCCAUGUAAACAUGAGGAUCACCCAUGUAAUUUGGAUGUUUUAUAGAGGACCGGGUGAAAUGCAA
apparent Kd [1, 5]: 8.88 nM
apparent Kd [1, 6]: 15.1 nM

UAAUAAGUACCGGUUCUCAGAUCCUCAUGUCGAGGACCGGUACGGCCGCCACUCGAAACAUGAGGAUCACCCAUGUAAUAAUAAU
apparent Kd [1, 5]: 36.2 nM
apparent Kd [1, 6]: 31.7 nM

UGGGUACCGACGGCCGCCACUGACUAUAGACAUGAGGAUCACCCAUGUAGAGAUCCUAGACUACCCAGGACCGGGUCUGGUGCUA
apparent Kd [1, 5]: 124 nM
apparent Kd [1, 6]: 220 nM

AUGACUCACAAAGAAGAUAAAAUGGGUGAACGAGGACCGGUACGGCCGCCACUCGGACAUGAGGAUCACCCAUGUCCAUGUGCAA
apparent Kd [1, 5]: 22.1 nM
apparent Kd [1, 6]: 28.8 nM

GGUUACUCUACGGCCGCCACUGUAAUGUAAAGAUUCCUGUACAUGACAUGAGGAUCACCCAUGUGCAGGACCGGGUAGUGUAACC
apparent Kd [1, 3]: 194 nM
apparent Kd [1, 4]: 52.6 nM

AUUCAUGGAAACAUGACAUACAUUACCGGUCGAGGACCGGUACGGCCGCCACUCGGUUGGUGGCACAUGAGGAUCACCCAUGUUA
apparent Kd [1, 3]: 26.8 nM
apparent Kd [1, 4]: 26.7 nM

GGAUGGAACUCGGCCGCCACUGGUGAUCCUAAUGUACAUGAGGAUCACCCAUGUACAUGAGAAGAUAGGACCGGGAGAUAACAUG
apparent Kd [1, 3]: 27.7 nM
apparent Kd [1, 4]: 19.8 nM

AAUGUAUGCCACAUGAGGAUCACCCAUGUGCGAGGACCGGUACGGCCGCCACUCGGUCGGUGGUUAAUGAAGAUAUACAAUAAUG
apparent Kd [1, 5]: 11.5 nM
apparent Kd [1, 6]: 15.5 nM

GGGAGGGAGGCGGCCGCCACUGAUUUUCAUAUAUAUAUAACAUGAGGAUCACCCAUGUAGAUAUACAGGACCGGGCCUUUUUUUU
apparent Kd [1, 3]: 20.4 nM
apparent Kd [1, 4]: 19.5 nM

AACCGAGGCUAUCCUCUAAGAAUAUGUGAUACCAGAAUAAUUUUAUUCCCUUGGCAGCAUGACAUGAGGAUCACCCAUGUGUCUU
apparent Kd ([2]; no ligand): 134 nM
apparent Kd ([2]; ligand present: theophylline): 134 nM
